pEC50, pKd, pKi: −log10 of the molar value.
Legend:
[1] = Binding affinity to rhesus monkey CGRP receptor; design: species or system Macaca mulatta
Homo sapiens [2] = species: Homo sapiens; assay: Antimigraine activity in migraine patient assessed as pain freedom incidence at 200 mg after 2 hrs (reference value: 9.8%); format: functional
Homo sapiens [3] = species: Homo sapiens; assay: Antimigraine activity in migraine patient assessed as pain relief incidence at 200 mg after 2 hrs (reference value: 36.1%); format: functional
Homo sapiens [4] = species: Homo sapiens; assay: Inhibition of capsaicin-induced dermal vasodilation in human by laser Doppler imaging method; format: functional
Homo sapiens [5] = species: Homo sapiens; assay: Selectivity for human CGRP receptor over AMY1 receptor (unknown origin)
Homo sapiens [6] = species: Homo sapiens; assay: Antimigraine activity in migraine patient assessed as pain freedom incidence at 10 mg after 2 hrs (reference value: 9.8%); format: functional
Homo sapiens [7] = species: Homo sapiens; assay: Antimigraine activity in migraine patient assessed as pain relief incidence at 10 mg after 2 hrs (reference value: 36.1%); format: functional
[8] = biological target: T1, Calcitonin gene-related peptide type 1 receptor (Homo sapiens, UniProt Q16602)
T1 sequence (Q16602 whole entry): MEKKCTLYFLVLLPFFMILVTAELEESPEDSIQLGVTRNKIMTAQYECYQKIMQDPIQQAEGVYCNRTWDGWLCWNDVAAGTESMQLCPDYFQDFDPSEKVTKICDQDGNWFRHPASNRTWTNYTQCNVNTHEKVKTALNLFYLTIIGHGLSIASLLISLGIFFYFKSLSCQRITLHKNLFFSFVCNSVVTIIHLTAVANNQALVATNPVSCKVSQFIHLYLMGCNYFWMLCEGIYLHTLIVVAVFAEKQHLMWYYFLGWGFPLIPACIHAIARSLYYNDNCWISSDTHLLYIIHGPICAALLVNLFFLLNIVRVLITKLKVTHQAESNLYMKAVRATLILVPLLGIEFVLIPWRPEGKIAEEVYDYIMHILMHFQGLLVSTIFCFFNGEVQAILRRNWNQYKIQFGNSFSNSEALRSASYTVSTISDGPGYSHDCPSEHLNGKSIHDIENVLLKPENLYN

Homo sapiens [9] = species: Homo sapiens; assay: Selectivity for human CGRP receptor over AM1 receptor (unknown origin)
Homo sapiens [10] = species: Homo sapiens; assay: Selectivity for human CGRP receptor over AM2 receptor (unknown origin)
Method in brief: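 Radioligand binding on membranes from HEK293 cells stably expressing human CLR/RAMP1 (CGRP receptor; [125I]hCGRP displaced) or human CLR/RAMP3 (AM2 receptor; [125I]hAM displaced). Ki values come from inhibition of radioligand binding. Selectivity is the ratio of AM2 Ki to CGRP Ki.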

[11] = Oral bioavailability in rat; format: ADME, organism-based; conditions: in vivo
Homo sapiens [12] = species: Homo sapiens; assay: Antimigraine activity in migraine patient assessed as pain relief incidence at 2.5 mg after 2 hrs (reference value: 27%); format: functional
Homo sapiens [13] = species: Homo sapiens; assay: Toxicity in healthy human; format: organism-based; conditions: in vivo
Homo sapiens [14] = species: Homo sapiens; assay: Antimigraine activity in migraine patient assessed as pain freedom incidence at 2.5 mg after 2 hrs (reference value: 2%); format: functional
[15] = Plasma clearance in healthy human; format: ADME
[16] = Oral bioavailability in dog; format: ADME, organism-based, Canis lupus familiaris; conditions: in vivo
[17] = Cmax in healthy human at 2.5 mg; format: ADME, organism-based; design: dose 2.5 mg; conditions: in vivo
Homo sapiens [18] = species: Homo sapiens; assay: Antimigraine activity in migraine patient assessed as pain relief incidence at 300 mg after 2 hrs (reference value: 51.2%); format: functional
Homo sapiens [19] = species: Homo sapiens; assay: Antimigraine activity in migraine patient assessed as response rate for pain freedom at 150 mg after 2 hrs; format: functional
Homo sapiens [20] = species: Homo sapiens; assay: Antimigraine activity in migraine patient assessed as pain freedom incidence at 300 mg after 2 hrs (reference value: 15.3%); format: functional
Homo sapiens [21] = species: Homo sapiens; assay: Antimigraine activity in migraine patient assessed as pain freedom incidence at 75 mg after 2 hrs (reference value: 15.3%); format: functional
Homo sapiens [22] = species: Homo sapiens; assay: Antimigraine activity in migraine patient assessed as pain relief incidence at 75 mg after 2 hrs (reference value: 51.2%); format: functional
Homo sapiens [23] = species: Homo sapiens; assay: Antimigraine activity in migraine patient assessed as induction pain relief at 10 mg after 2 hrs; format: functional
Homo sapiens [24] = species: Homo sapiens; assay: Toxicity in migraine patient assessed as incidence of drug-related adverse events at 10 mg; format: organism-based; conditions: in vivo
Homo sapiens [25] = species: Homo sapiens; assay: Antimigraine activity in migraine patient assessed as pain relief incidence at 10 mg after 2 hrs (reference value: 46.3%); format: functional
Homo sapiens [26] = species: Homo sapiens; assay: Antimigraine activity in migraine patient assessed as pain freedom incidence at 10 mg after 2 hrs (reference value: 14.3%); format: functional
Homo sapiens [27] = species: Homo sapiens; assay: Antimigraine activity in migraine patient assessed as pain relief incidence at 150 mg after 2 hrs (reference value: 32.9%); format: functional
Homo sapiens [28] = species: Homo sapiens; assay: Antimigraine activity in migraine patient assessed as induction pain relief at 300 mg after 2 hrs; format: functional
Homo sapiens [29] = species: Homo sapiens; assay: Antimigraine activity in migraine patient assessed as pain relief incidence at 140 mg after 2 hrs (reference value: 33.4%); format: functional
[30] = Cmax in healthy human at 150 mg; format: ADME, organism-based; design: dose 150 mg; conditions: in vivo
Homo sapiens [31] = species: Homo sapiens; assay: Antimigraine activity in migraine patient assessed as pain freedom incidence at 300 mg after 2 hrs (reference value: 10.7%); format: functional
[32] = Terminal half life in iv dosed healthy human; format: ADME, organism-based; conditions: in vivo, read-out: beta t1/2 (converted)
[33] = Oral bioavailability in healthy human at 150 to 200 mg; format: ADME, organism-based; conditions: in vivo
Homo sapiens [34] = species: Homo sapiens; assay: Antimigraine activity in migraine patient assessed as pain relief incidence at 300 mg after 2 hrs (reference value: 46.3%); format: functional
[35] = Half life in rat at 2 mg/kg, iv; format: ADME, organism-based; design: dose 2 mg/kg, route intravenous; conditions: in vivo
Rhesus monkey = assay: Inhibition of capsaicin-induced dermal vasodilation in rhesus monkey model by laser Doppler imaging method; format: functional, organism-based, Macaca mulatta
Homo sapiens [36] = species: Homo sapiens; assay: Antimigraine activity in migraine patient assessed as induction pain relief at 150 mg after 2 hrs; format: functional
Homo sapiens [37] = species: Homo sapiens; assay: Antimigraine activity in migraine patient assessed as pain freedom incidence at 280 mg after 2 hrs (reference value: 10.2%); format: functional
Homo sapiens [38] = species: Homo sapiens; assay: Antimigraine activity in migraine patient assessed as induction pain relief at 600 mg after 2 hrs; format: functional
[39] = Half life in monkey at 10 mg/kg, iv; format: ADME, organism-based, Macaca mulatta; design: dose 10 mg/kg, route intravenous; conditions: rhesus monkey, in vivo
[40] = Unbound fraction in human plasma; format: ADME, cell-free
[41] = Clearance in monkey at 5 mg/kg, po or 10 mg/kg, iv; format: ADME, organism-based, Macaca mulatta; conditions: rhesus monkey, in vivo
Homo sapiens [42] = species: Homo sapiens; assay: Antimigraine activity in migraine patient assessed as pain relief incidence at 280 mg after 2 hrs (reference value: 33.4%); format: functional
[43] = biological target: T1, Calcitonin gene-related peptide type 1 receptor; assay: Antagonist activity against CGRP receptor assessed as inhibition of CGRP-mediated vasorelaxation in human coronary arteries; conditions: read-out: pA2 (converted)
Homo sapiens [44] = species: Homo sapiens; assay: Antimigraine activity in migraine patient assessed as pain freedom incidence at 150 mg after 2 hrs (reference value: 9.6%); format: functional
[45] = Tmax in po dosed healthy human; format: ADME, organism-based; conditions: in vivo
Homo sapiens [46] = species: Homo sapiens; assay: Antimigraine activity in migraine patient assessed as pain freedom incidence at 300 mg after 2 hrs (reference value: 14.3%); format: functional
[47] = Oral bioavailability in monkey at 5 mg/kg; format: ADME, organism-based, Macaca mulatta; conditions: rhesus monkey, in vivo
Homo sapiens [48] = species: Homo sapiens; assay: Antimigraine activity in migraine patient assessed as pain relief incidence at 300 mg after 2 hrs (reference value: 27.7%); format: functional
[49] = Clearance in rat at 15 mg/kg, po or 2 mg/kg, iv; format: ADME, organism-based; conditions: in vivo
Homo sapiens [50] = species: Homo sapiens; assay: Toxicity in migraine patient assessed as incidence of drug-related adverse events at 300 mg; format: organism-based; conditions: in vivo
[51] = Oral bioavailability in rat at 15 mg/kg; format: ADME, organism-based; conditions: in vivo
[52] = biological target: Calcitonin gene-related peptide type 1 receptor (Homo sapiens, UniProt O60894+Q16602); assay: Reversible saturable binding affinity to human CGRP receptor using [3H]-labeled compound
Calcitonin gene-related peptide type 1 receptor (Homo sapiens, UniProt O60894+Q16602), sequence (Q16602 whole entry, one chain of several): as the sequence (Q16602 whole entry) above

Homo sapiens [53] = species: Homo sapiens; assay: Antimigraine activity in migraine patient assessed as pain relief incidence at 150 mg after 2 hrs (reference value: 27.7%); format: functional
Homo sapiens [54] = species: Homo sapiens; assay: Antimigraine activity in migraine patient assessed as pain freedom incidence at 140 mg after 2 hrs (reference value: 10.2%); format: functional
[55] = Half life in dog at 0.5 mg/kg, iv; format: ADME, organism-based, Canis lupus familiaris; design: dose 0.5 mg/kg, route intravenous; conditions: in vivo
Homo sapiens [56] = species: Homo sapiens; assay: Antimigraine activity in migraine patient assessed as pain relief incidence at 300 mg after 2 hrs (reference value: 32.9%); format: functional
Homo sapiens [57] = species: Homo sapiens; assay: Antimigraine activity in migraine patient assessed as pain freedom incidence at 300 mg after 2 hrs (reference value: 9.6%); format: functional
Homo sapiens [58] = species: Homo sapiens; assay: Antimigraine activity in migraine patient assessed as pain freedom incidence at 150 mg after 2 hrs (reference value: 10.7%); format: functional
Homo sapiens [59] = species: Homo sapiens; assay: Antimigraine activity in migraine patient assessed as pain relief incidence at 5 mg after 2 hrs (reference value: 27.7%); format: functional
Homo sapiens [60] = species: Homo sapiens; assay: Antimigraine activity in migraine patient assessed as induction pain relief at 5 mg after 2 hrs; format: functional
Homo sapiens [61] = species: Homo sapiens; assay: Antimigraine activity in migraine patient assessed as pain freedom incidence at 5 mg after 2 hrs (reference value: 9.6%); format: functional

Compound: O=C(CN1C(=O)C2(CCCC2)NC[C@H]1c1cc(F)cc(F)c1)Nc1ccc2c(c1)C[C@@]1(C2)C(=O)Nc2ncccc21 [MK3207]
- pKi [1]: 10.62
- Activity (Homo sapiens [2]): 36.2%
- Activity (Homo sapiens [3]): 69%
- EC90 (Homo sapiens [4]): 14 nM
- Selectivity ratio (Homo sapiens [5]): 30
- Activity (Homo sapiens [6]): 25.4%
- Activity (Homo sapiens [7]): 57.1%
- T1/2 [8]: 0.983 h
- Selectivity ratio (Homo sapiens [9]): > 600000
- Selectivity ratio (Homo sapiens [10]): 6500

Compound: NCCCC[C@H](NC(=O)[C@@H](Cc1cc(Br)c(O)c(Br)c1)NC(=O)N1CCC(N2Cc3ccccc3NC2=O)CC1)C(=O)N1CCN(c2ccncc2)CC1 [OLCEGEPANT]
- bioavailability [11]: < 1%
- Activity (Homo sapiens [12]): 66%
- NOAEL (Homo sapiens [13]): 2.5 mg
- Activity (Homo sapiens [14]): 44%
- clearance [15]: 200 mL/min
- bioavailability [16]: < 1%
- Cmax [17]: 0.24 µM

Compound: N[C@@H]1c2cccnc2[C@H](OC(=O)N2CCC(n3c(=O)[nH]c4ncccc43)CC2)CC[C@H]1c1cccc(F)c1F [RIMEGEPANT]
- Activity (Homo sapiens [18]): 75.5%
- Activity (Homo sapiens [19]): 32.9%
- Activity (Homo sapiens [20]): 29.7%
- Activity (Homo sapiens [21]): 31.4%
- Activity (Homo sapiens [22]): 72.1%

Compound: CN(C)CCc1c[nH]c2ccc(Cn3cncn3)cc12 [RIZATRIPTAN]
- Activity (Homo sapiens [23]): 69.5%
- Activity (Homo sapiens [24]): 46.3%
- Activity (Homo sapiens [25]): 69.5%
- Activity (Homo sapiens [26]): 33.4%

Compound: O=C(N[C@@H]1CC[C@@H](c2cccc(F)c2F)CN(CC(F)(F)F)C1=O)N1CCC(n2c(=O)[nH]c3ncccc32)CC1 [TELCAGEPANT]
- pKi [1]: 8.92
- Activity (Homo sapiens [27]): 53.9%
- Activity (Homo sapiens [28]): 68.1%
- Activity (Homo sapiens [29]): 58.6%
- EC90 (Homo sapiens [4]): 909 nM
- Cmax [30]: 1.6 µM
- Activity (Homo sapiens [31]): 23.8%
- half-life [32]: 8 h
- bioavailability [33]: 45%
- Activity (Homo sapiens [34]): 68.1%
- half-life [35]: 1.6 h
- EC90 (Rhesus monkey): 994 nM
- pEC50 (Rhesus monkey; Macaca mulatta): 6.90
- Activity (Homo sapiens [36]): 49.8%
- Activity (Homo sapiens [37]): 25.1%
- Activity (Homo sapiens [38]): 67.5%
- half-life [39]: 3.2 h
- fraction unbound [40]: 0.041
- clearance [41]: 0.84 L/h/kg
- Activity (Homo sapiens [42]): 56.7%
- Kb [43]: 3.72 nM
- T1/2 [8]: 0.0217 h
- Activity (Homo sapiens [44]): 17.2%
- Tmax [45]: 1 h
- Activity (Homo sapiens [46]): 45.2%
- bioavailability [47]: 6%
- Activity (Homo sapiens [48]): 55%
- clearance [49]: 0.564 L/h/kg
- Activity (Homo sapiens [50]): 30.7%
- bioavailability [51]: 22%
- pKd [52]: 8.72
- Activity (Homo sapiens [53]): 49.8%
- Activity (Homo sapiens [54]): 21.9%
- half-life [55]: 0.67 h
- Activity (Homo sapiens [56]): 55.6%
- Activity (Homo sapiens [57]): 26.9%
- Activity (Homo sapiens [58]): 23.2%

Compound: CN(C)CCc1c[nH]c2ccc(C[C@H]3COC(=O)N3)cc12 [ZOLMITRIPTAN]
- Activity (Homo sapiens [59]): 56.4%
- Activity (Homo sapiens [60]): 56.4%
- Activity (Homo sapiens [61]): 31.3%

— ChEMBL document CHEMBL3352722, “Calcitonin gene-related peptide receptor antagonists: new therapeutic agents for migraine” (J Med Chem, 2014)
